Most compounds without a hit are left out; they make up all but 1.4% or so of the library.
SUMO HTRF inh: SUMOylation inhibition; AID 2006; inhibition, % at 35 µM; HTRF SUMOylation assay, SAE1/SAE2 + UBC9, in vitro; 0.36% of 290,000 active; in the data active = inhibition above about 50%, passing the limit was not always enough
DTT redox prof: compounds producing H2O2 with reducing agent – biochemical, NIH compound library profiling, artefact control for MLSCN library redox annotation, primary screen. DTT-dependent redox cycling H2O2, phenol red/HRP absorbance; 100% = 100 µM peroxide control, 0% = buffer. 0.03% of 200,000 active. AID 878. activation, % at 10 µM;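 active = activation of at least 50% relative to the plate's high and low controls in the primary single-dose screen; inactive = activation below 50%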;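 also: compound incubated with DTT at 0.8 mM final as the reducing agent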
Apaf-1 inh: blocks human Apaf-1 apoptosome activity; 0.71% of 330,000 active; AID 489030; inhibition, % at 20 µM; O14727; reconstituted apoptosome caspase-3 activity, DEVD-Rh110 fluorescence; active = inhibition of at least 40% at 20 µM;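 also: plate controls were DMSO wells for no effect and DEVD-CHO caspase inhibitor wells for full effect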
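detection = Rh110 fluorescence intensity | test system = biochemical Apaf-1 apoptosome reconstitution | also added = cytochrome c and DEVD-Rh110 substrate | schedule = 30 min plus 50 min, RT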
GSTO1 counter: blocks human GSTO1 in RBBP9 counter-screen | recombinant GSTO1, activity-based probe fluorescence polarization | inhibition, % at 5.96 µM | 1.1% of 300,000 active | P78417;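 active = inhibition above the campaign mean inhibition plus 3 SD, cut at about 35% in these data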;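 also: 0% = GSTO1-1 with DMSO and 100% = wells lacking GSTO1-1 enzyme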
HKDC1 inhibitor: blocks human hexokinase HKDC1 activity | inhibition, % at 20 µM | recombinant HKDC1, G6PDH/diaphorase resazurin coupled fluorescence | Q2TB90 | AID 493160 | 0.16% of 340,000 active;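 active = inhibition above about 35% when tested at 20 µM, limit read from the data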;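 also: plate controls were DMSO wells with enzyme for no effect and DMSO wells lacking enzyme for full effect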
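Test system: HK5 enzyme. Quantity: 5 µg/mL HK5 final. Reagent: glucose and ATP substrates. Schedule: 90 min reaction incubation at room temperature, dark. Technique: resazurin-to-resorufin fluorescence via G6PDH and diaphorase coupling, 525/613 nm. Control set: DMSO wells with and without enzyme mix.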
Apaf-1 inh conf: confirmation of Apaf-1 inhibitors; shares compounds with Apaf-1 inh; reconstituted apoptosome, caspase-3 DEVD-Rh110 fluorescence; inhibition, % at 20 µM; 25% of 1,800 active; AID 504614;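 active = mean inhibition of at least 40% at 20 µM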;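 also: plate controls were DMSO wells for no effect and DEVD-CHO caspase inhibitor control wells for full effect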
Rh110 quench: counter-screen for Apaf-1 inhibitors: fluorescence interference; shares compounds with Apaf-1 inh; Rh110 fluorescence interference, quenched caspase reaction; activation (fluorescence interference), % at 20 µM; 1,800 tested, under 10 active;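 active = signal rise of 40% or more at 20 µM, treated as a fluorescence artifact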
Apaf1 inh interf: shows fluorescence interference in the Apaf-1 inhibitor assay format. shares compounds with Apaf-1 inh. 460 tested, under 10 active. fluorescence interference counterscreen, Apaf-1 assay format. IC50, µM; call rule not given here
* = called active by the depositor; ? = inconclusive; . = no result given; ! = a repeat was not active.

SMILES	SUMO HTRF inh	DTT redox prof	Apaf-1 inh	GSTO1 counter	HKDC1 inhibitor	Apaf-1 inh conf	Rh110 quench	others
CCn1nc(C(=O)NNC(=O)c2ccccc2)c2ccccc2c1=O	.	.	-2	.	-4	.	.
COc1ccccc1C1CCN(C(=O)c2ccc(Cl)cc2)CC1	-6	.	18	-1	2	.	.
COc1ccc(C2CC(=O)Oc3c(C(CCN4CCCC(C)C4)c4ccc(N(C)C)cc4)c(OC)cc(OC)c32)cc1 (configuration not stated)	-24	.	49*	8	2	18	12
CCCCOc1cc(NCc2ccccc2)c2ncn(C(C)C)c2c1	.	.	61*	.	18	47*	14	Apaf1 inh interf=>100
O=C(c1ccc(-c2cccc(C(F)(F)F)c2)o1)N1CCCC(C(F)(F)F)C1 (configuration not stated)	.	.	43*	4	1	39	16
CSc1ccc2c(c1)C(N1CCN(C)CC1)Cc1ccccc1S2 (configuration not stated)	7	.	48*!	2	-3	21	17
COc1ccc(-c2c(NC(=O)c3ccco3)oc3c(C)cccc3c2=O)cc1	8	.	1	-7	-3	.	.
CC1(OC(=O)c2ccc(Cl)nc2)C(=O)C=C2C=C3CCCN3C=C2C1=O (configuration not stated)	45	.	44*	35*	16	40	6
C[C@H](CO)N1C[C@H](C)[C@@H](CN(C)CC2CCCCC2)Oc2c(NC(=O)CCC(F)(F)F)cccc2C1=O	.	.	41*	.	2	18	17
Oc1ccc(/C=N\Nc2cc(N3CCOCC3)nc(N3CCOCC3)n2)c(O)c1	?	0	85*	26	8	60*	7	Apaf1 inh interf=>100
CCCNC(=O)COC(=O)c1ccccc1C(=O)c1ccc(Cl)c([N+](=O)[O-])c1	-7	-2	-1	11	-1	.	.
CC[C@@H](C)[C@H](CNC)NC[C@@H](Cc1cccc2ccccc12)NCCc1cccc(C(F)(F)F)c1	-30	.	70*	5	-4	48*	13	Apaf1 inh interf=>100
Cc1ccc(Oc2nc(CN3CCOCC3)nc3sc4c(c23)CCC(C)C4)cc1 (configuration not stated)	-2	1	41*	1	-9	21	14
CN1CCN(c2cc3c(c4c2[nH]c2ccccc24)C(=O)CC(C)(C)C3)CC1	14	-1	50*	-7	8	5	-3
CCCNc1c(F)c(F)c2c(C)c3ccccc3nc2c1F	13	-3	51*	20	7	33	4
CCOc1ccc(C(=O)N/N=C/c2cc([N+](=O)[O-])cs2)cc1	18	-1	7	0	14	.	.
CCC(C)(C)NC(=O)CN(C(=O)C(=O)Nc1ccc2c(c1)OCCO2)C1CC1	14	.	9	0	-6	.	.
COc1cccc(CNS(=O)(=O)c2ccc3c(c2)N(C(C)=O)CCO3)c1	8	.	-1	6	-2	.	.
COCCn1cnc2c1c(=O)n(CC(=O)Nc1cc(C)on1)c(=O)n2Cc1ccccc1	22	2	15	1	-7	.	.
Nc1cccc2nsnc12	88*	.	68*	24	21	14	-5
COC(=O)[C@H](Cc1ccccc1)NC(=O)N1Cc2ccccc2C[C@H]1C(=O)OC	6	.	3	2	0	.	.
NC(=O)NCC(c1ccccc1)C1CCCCC1 (configuration not stated)	6	.	9	-1	3	.	.
Cc1nn(Cc2c(F)c(F)c(F)c(F)c2F)c(C)c1NC(=O)c1ccc(COc2ccc(Cl)cc2Cl)o1	-18	0	46*	0	3	21	6
CC(=O)c1cc(Cl)ccc1OCc1cccc(S(=O)(=O)N2CCOCC2)c1	.	.	14	4	12	.	.
O=C1C=C(Nc2ccccc2)c2ccccc2C1=O	.	4	92*	.	25	91*	-3	Apaf1 inh interf=>100
SMILES	SUMO HTRF inh	DTT redox prof	Apaf-1 inh	GSTO1 counter	HKDC1 inhibitor	Apaf-1 inh conf	Rh110 quench	others
COC1=CC(=O)OC(c2ccco2)C1 (configuration not stated)	.	.	.	.	-5	.	.
O=C(CSc1nnc(Cc2cccs2)n1C1CC1)NC1CCS(=O)(=O)C1 (configuration not stated)	.	.	-1	.	4	.	.
Cc1nc(C(=O)NNC(=O)c2ccc(C(F)(F)F)cc2)cs1	-10	.	-17	4	1	.	.
Cc1cccc(/C=N/Nc2cc(N3CCOCC3)nc(N3CCOCC3)n2)c1	-5	1	68*	9	8	33	4
Fc1ccc(-c2nc3ccncc3[nH]2)cc1	19	-2	-4	1	3	.	.
C/C(=N\NC(=O)Cc1cc(=O)[nH][nH]1)c1cccc([N+](=O)[O-])c1	9	0	51*	45*	-3	11	-2
CSc1ncccc1C(=O)NC1CC(C)(C)Cc2c1cnn2-c1ccccc1C (configuration not stated)	10	.	-2	2	-6	.	.
CN1CCN(c2ccc(Cl)cc2NC(=O)c2cc(=O)[nH]c3ccccc23)CC1	.	.	4	.	-4	.	.
CN(C)S(=O)(=O)c1ccc(Cl)c(C(=O)NNC(=O)Cn2ccc(C(F)(F)F)n2)c1	.	.	0	.	-1	.	.
CCN1CCN(CCNC(=O)c2ccc(/C=C3\Sc4ccccc4N(Cc4ccccc4F)C3=O)cc2)CC1	7	0	41*	-43	-12	27	6
OC(CNCC1CCCO1)Cn1c2ccc(Cl)cc2c2cc(Cl)ccc21 (configuration not stated)	-8	2	43*	-10	3	14	9
Cc1cc2nn(-c3ccc(Cl)cc3)nc2cc1N	21	.	49*	12	13	22	3
NC(=S)N=Nc1c(O)[nH]c2ccccc12	12	0	-11	2	-12	.	.
CN(C)c1ccc(NC(=O)Cc2ccccc2)c2ccccc12	15	.	4	3	7	.	.
Nc1c(C(=O)NCc2ccccc2)c2nc3ccccc3nc2n1CCCN1CCOCC1	98*	1	49*	-3	-3	32	26
Cc1cccc(NC(=O)c2sc3nc4c(c(-c5cccs5)c3c2N)CN(C)CC4)c1	24	0	50*	6	13	24	13

Screening data: PubChem BioAssay, several laboratories
